Nine compounds from ChEMBL document CHEMBL1129494, “Structure-based design of lipophilic quinazoline inhibitors of thymidylate synthase” (J Med Chem, 1996) can be followed below.

Where only a bound is given, the exact number is not on record here.

In general, IC50 refers to the point on the concentration scale where inhibition reaches its midpoint. For orientation: Inhibition means how much of the control response was suppressed.

Test [1] has as its system CCRF-CEM. As to the kind of experiment: Activity for growth inhibition in tissue culture of human leukemias( CCRF-CEM). It is filed as functional, cell-based. In outline:
(§1)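 MTT colorimetric growth assay (modified Mosmann) in CCRF-CEM human leukemia cells seeded at 10 000 cells/well in RPMI-1640 with 5% fetal calf serum and 0.5% DMSO. Nine 2-fold serial dilutions of compound, 5 day incubation, then 4 h MTT and formazan dissolved in DMSO for spectrophotometric reading. IC50 taken from semilog plots of the mean of four growth assessments per dilution relative to control cultures.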

The target of test [2] is Thymidylate synthase (Homo sapiens) (UniProt P04818).
Test [3] deals with L1210. As to the kind of experiment: (§2) Inhibition of L1210 (murine leukemia) cell growth in vitro. It is filed as functional, Mus musculus. Also noted: concentration or dose not given beside the values. In outline: (§3)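 Murine L1210 leukemia cells seeded at 1000 cells/well in RPMI-1640 containing 5% fetal calf serum and 0.5% DMSO, exposed to nine 2-fold serial dilutions for 3 days. Growth was read by MTT (4 h), with formazan dissolved in DMSO and measured spectrophotometrically. IC50 comes from semilog concentration plots of the mean of four assessments per dilution versus control growth.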

The subject of test [4] is CCRF-CEM. Description: (§4) Inhibition of CCRF-CEM (human leukemia) cell growth in vitro. Also noted: concentration or dose not given beside the values. It is filed as functional. The essentials: as §1
Test [5] deals with L1210. Description: Inhibition of murine L1210 cell line tissue culture growth. It is filed as functional, cell-based. The settings on record: Mus musculus. In outline:
as §3

Test [6] deals with Thymidylate synthase (Escherichia coli) (UniProt C3SWJ7).
For test [7] the target is unchanged. This is another data set of the same source.
Test [8] addresses Thymidylate synthase (Homo sapiens) (UniProt P04818). The source holds these as a separate data set.
Test [9] concerns GC3/MTK-. Description: Inhibition of GC3/M TK- (human adenocarcinoma) cell growth in vitro; Insoluble. The test is classed as functional, cell-based. The essentials: (§5)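 Thymidine kinase-deficient human adenocarcinoma GC3/M TK- cells seeded at 10 000 cells/well in RPMI-1640 with 10% fetal calf serum and 0.5% DMSO. Compound given as nine 2-fold serial dilutions over a 5 day incubation, then 4 h MTT and spectrophotometric formazan read after DMSO dissolution. IC50 from semilog plots of the mean of four growth assessments relative to control cultures.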

Test [10] relates to L1210. Description: Activity for growth inhibition in tissue culture of murine (L1210); Insoluble. It is filed as functional, cell-based, Mus musculus. The essentials:
as §3

Test [11] concerns CCRF-CEM. Description: Activity for growth inhibition in tissue culture of human leukemias (CCRF-CEM); Insoluble. It is filed as functional, cell-based. The essentials:
as §1

In test [12] the test system is GC3/MTK-. Description: Inhibition of GC3/M TK- (human adenocarcinoma) cell growth in vitro. The test is classed as functional, cell-based. The essentials: as §5
In test [13] the test system is GC3/MTK-. Description: (§6) Inhibitory activity of compound against growth of thymidine kinase-deficient human adenocarcinoma cell line (GC3/M TK-) in tissue culture. It is filed as functional. Also noted: concentration or dose not given beside the values. In outline:
(§7)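 MTT colorimetric growth assay in the thymidine kinase-deficient human adenocarcinoma line. Seeded at 10 000 cells/well in RPMI-1640 with 10% fetal calf serum and 0.5% DMSO. Nine 2-fold serial dilutions of compound, 5 day incubation, then 4 h MTT. Formazan dissolved in DMSO and read spectrophotometrically. IC50 taken from semilog plots of the mean of four growth assessments per dilution, relative to control cultures.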

The subject of test [14] is CCRF-CEM. As to the kind of experiment: Activity for growth inhibition in tissue culture of human leukemias (CCRF-CEM). value in parenthesis indicates % inhibition. It is filed as functional, cell-based.
For test [15], the system named is CCRF-CEM. Description: Activity for growth inhibition in tissue culture of human leukemias (CCRF-CEM). It is filed as functional, cell-based. In outline: as §1
Test [16] has as its system GC3/MTK-. As to the kind of experiment: Activity for growth inhibition in tissue culture of thymidine kinase-deficient human adenocarcinoma cell line (GC3/M TK-)value in parenthesis indicates % inhibition. The test is classed as functional, cell-based.
Test [17] concerns GC3/MTK-. The test is described as §6. It is filed as functional. In outline:
as §7

Test [18] deals with CCRF-CEM. Description: Inhibitory activity of compound against growth of human leukemias (CCRF-CEM) cell lne in tissue culture. It is filed as functional. In outline: as §1
Test [19] concerns CCRF-CEM. Described as §4. The test is classed as functional, cell-based. The essentials: as §1
Test [20] relates to CCRF-CEM. As to the kind of experiment: Inhibitory activity of compound against growth of human leukemias (CCRF-CEM) cell line in tissue culture. The test is classed as functional. The essentials: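 CCRF-CEM human leukemia cells seeded at 10 000 cells/well in RPMI-1640 with 5% fetal calf serum and 0.5% DMSO. Exposed to nine 2-fold serial dilutions for 5 days, followed by 4 h with MTT. Formazan dissolved in DMSO and measured spectrophotometrically. IC50 read from semilog plots of the mean of four growth assessments per dilution versus control growth.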

Test [21] has as its system CCRF-CEM. Description: Inhibitory activity of compound against growth of human leukemias (CCRF-CEM) in tissue culture. The test is classed as functional. The essentials:
as §1

Test [22] deals with L1210. Described as §2. The test is classed as functional, Mus musculus. In outline:
as §3

Sequence of Thymidylate synthase (Homo sapiens) (P04818 2-313 limits assumed): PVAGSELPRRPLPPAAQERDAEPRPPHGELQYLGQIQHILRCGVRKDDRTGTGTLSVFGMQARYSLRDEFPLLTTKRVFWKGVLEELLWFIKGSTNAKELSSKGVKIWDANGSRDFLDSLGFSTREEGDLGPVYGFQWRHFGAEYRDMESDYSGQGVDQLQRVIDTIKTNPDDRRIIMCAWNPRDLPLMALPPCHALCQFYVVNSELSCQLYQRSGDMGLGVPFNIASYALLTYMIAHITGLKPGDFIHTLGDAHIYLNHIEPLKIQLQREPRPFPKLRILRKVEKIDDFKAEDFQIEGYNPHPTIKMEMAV
Sequence of Thymidylate synthase (Escherichia coli) (C3SWJ7 1-264): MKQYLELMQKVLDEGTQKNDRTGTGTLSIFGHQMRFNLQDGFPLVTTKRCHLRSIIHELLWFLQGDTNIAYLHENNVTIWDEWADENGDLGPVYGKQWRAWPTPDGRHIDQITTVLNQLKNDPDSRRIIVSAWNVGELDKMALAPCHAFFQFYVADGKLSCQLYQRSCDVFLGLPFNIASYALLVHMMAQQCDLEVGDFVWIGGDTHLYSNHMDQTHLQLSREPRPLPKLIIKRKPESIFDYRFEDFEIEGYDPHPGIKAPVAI

With `C#CCN(Cc1ccc2nc(C)nc(O)c2c1)c1ccc(Cl)cc1`, the IC50 in the test on CCRF-CEM [1] and with L1210 [5] was above 4 µM each time. In addition, the figures for the Kis in test [2] and in [7] were 0.36 µM and 0.85 µM, respectively. For the same compound, the Inhibition is 25% with L1210 [3] and 20% in the test on CCRF-CEM [4]. Moreover, the Kii in [6] is 3.7 µM; in test [8] it was 0.77 µM.

For the compound `C#CCN(Cc1ccc2nc(C)nc(O)c2c1)c1ccc(S(N)(=O)=O)c(C(F)(F)F)c1`, the IC50 entry with GC3/MTK- [9], with L1210 [10] and in the test with CCRF-CEM [11] was “Insoluble” each time. Moreover, the Kis in test [2] amounted to 0.036 µM; in [7], 0.024 µM. The results for the Kii in [6] and in test [8] were 0.061 µM and 0.07 µM, respectively.

Take `C#CCN(Cc1ccc2nc(C)nc(O)c2c1)c1cccc(CO)c1`: the Kis was 0.62 µM in [2] and 1.7 µM in [7]. For the same compound, the IC50 in the test with GC3/MTK- [12] is above 54 µM; with L1210 [5] it was 48 µM; in the test on CCRF-CEM [14], above 54 µM. For the same compound, the results for the Inhibition in the test with CCRF-CEM [4] and in the test with GC3/MTK- [13] were 30% and 22%, respectively. For the same compound, the Kii was found to be 5.1 µM in test [6] and 1.2 µM in [8].

In the case of `C#CCN(Cc1ccc2nc(C)nc(O)c2c1)c1ccc(C(=O)NC(CCC(=O)O)C(=O)O)cc1` (centres undefined), the results for the IC50 with CCRF-CEM [15], in the test on GC3/MTK- [12] and with L1210 [5] were 29 nM, 0.048 µM and 0.045 µM, respectively. Also, the Kis stood at 0.0085 µM in test [2] and 0.0048 µM in test [7]. In test [8], this compound gave a Kii of 0.0071 µM.

For the compound `C#CCN(Cc1ccc2nc(C)nc(O)c2c1)c1cccc(C)c1`, the half-inhibitory concentration (IC50) with GC3/MTK- [16], with L1210 [5] and with CCRF-CEM [19] was above 5 µM throughout. In addition, the results for the Inhibition in the test with GC3/MTK- [17], in the test on L1210 [3] and with CCRF-CEM [18] were 34%, 30% and 20%, respectively. The Kis was found to be 1.4 µM in [2] and 3.4 µM in [7]. Moreover, the values for the Kii in [6] and in test [8] were 16 µM and 3.4 µM, respectively.

Regarding `C#CCN(Cc1ccc2nc(C)nc(O)c2c1)c1ccc(C#N)c(Cl)c1`, the results for the Inhibition with GC3/MTK- [17] and with CCRF-CEM [20] were 25% and 10%, respectively. Further, the Kis in [2] stood at 0.037 µM; in test [7], 0.035 µM. Further, the values for the IC50 in the test on GC3/MTK- [12], in the test on L1210 [5] and with CCRF-CEM [19] were 6.7 µM, 4.5 µM and above 6.7 µM, respectively. The figures for the Kii in test [6] and in test [8] were 0.1 µM and 0.079 µM, respectively.

`C#CCN(Cc1ccc2nc(C)nc(O)c2c1)c1ccc(S(=O)(=O)N2CCN(C)CC2)cc1`: the values for the Kis in [2] and in test [7] were 0.083 µM and 0.13 µM, respectively. Further, the Inhibition is reported as 24% with CCRF-CEM [21], 27% in the test with L1210 [3] and 17% with GC3/MTK- [13]. Further, the IC50 in the test with GC3/MTK- [12], in the test on L1210 [5] and with CCRF-CEM [19] was above 10 µM in each case. In addition, the Kii was determined as 0.28 µM in test [6] and 0.19 µM in test [8].

In the case of `C#CCN(Cc1ccc2nc(C)nc(O)c2c1)c1ccc(C#N)cc1`, the figures for the concentration for half-maximal inhibition (IC50) in the test on CCRF-CEM [15], in the test on GC3/MTK- [12] and with L1210 [5] were above 5000 nM, above 5 µM and above 5 µM, respectively. For the same compound, the Kis in test [2] was 0.076 µM; in test [7], 0.15 µM. Also, the Inhibition with L1210 [3] was determined as 35%; in the test with CCRF-CEM [4], 10%. Moreover, the Kii in test [6] amounted to 0.33 µM; in test [8] it was 0.17 µM.

On to `C#CCN(Cc1ccc2nc(C)nc(O)c2c1)c1cccc(C(F)(F)F)c1`, for which the Inhibition in the test on GC3/MTK- [17] is on record as 25%; in the test on L1210 [22] it was 35%; in the test on CCRF-CEM [20], 41%. The IC50 in the test with GC3/MTK- [12] is above 4.3 µM; with L1210 [5], above 2.2 µM; with CCRF-CEM [19], above 4.3 µM.
